pIC50: −log10 of the molar value.
System: Trypanosoma brucei brucei
Assay: Antitrypanosomal activity against blood stream form of Trypanosoma brucei brucei BF427 after 48 hrs by Alamar Blue assay
Format: functional, organism-based
Details: BF427, 48 h
In short: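 Bloodstream-form T. b. brucei 427, starting inoculum 2 × 10³ parasites per well, exposed to 2-fold serial drug dilutions in HMI-9 with 10% FBS for 48 h at 37 °C, 5% CO₂. Final DMSO no more than 0.08%. Alamar Blue then added for a further 4 h, fluorescence read at 544/590 nm. IC50 from three biological replicates, each averaging three technical replicates.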

Structure (SMILES)	pIC50
N#CC=C[C@@H]1CC[C@@H](CC(=O)OCc2ccccc2)OO1 (mixture of isomers)	5.50
CC(=O)/C=C/[C@@H]1CC[C@@H](CC(=O)OCc2ccccc2)OO1	6.05
CC(C)(C)OC(=O)/C=C\[C@@H]1CC[C@@H](CC(=O)OCc2ccccc2)OO1	6.43
O=C(C[C@@H]1CC[C@@H](/C=C\C(=O)c2ccccc2)OO1)OCc1ccccc1	6.24
C=C[C@@H]1CC[C@@H](CC(=O)OCc2ccccc2)OO1	5.52
O=C(C[C@@H]1CC[C@@H](/C=C/C(=O)c2ccccc2)OO1)OCc1ccccc1	6.29
CCOC(=O)/C=C/[C@@H]1CC[C@@H](CC(=O)OCc2ccccc2)OO1	6.21
O=C(/C=C\[C@@H]1CC[C@@H](CC(=O)OCc2ccccc2)OO1)OCc1ccccc1	6.62
CC(=O)/C=C\[C@@H]1CC[C@@H](CC(=O)OCc2ccccc2)OO1	5.73
N=C(N)c1ccc(OCCCCCOc2ccc(C(=N)N)cc2)cc1	6.07
CCOC(=O)/C=C\[C@@H]1CC[C@@H](CC(=O)OCc2ccccc2)OO1	5.87
CC(C)(C)OC(=O)/C=C/[C@@H]1CC[C@@H](CC(=O)OCc2ccccc2)OO1	6.70
O=C(/C=C/[C@@H]1CC[C@@H](CC(=O)OCc2ccccc2)OO1)OCc1ccccc1	6.19
